Source: PubChem
A selection: hits, their analogues and other compounds. The true share with any hit is near 1.5%.
Mot1-301 SUMO – yeast Mot1-301 growth rescue at high temperature, primary screen, SUMOylation pathway inhibitor project, S. cerevisiae, ATP luminescence, 38.5C; AID 2716, 2010; growth rescue, % at 18.8 µM; S. cerevisiae Mot1-301 growth rescue; percent above DMSO median, 100 means doubled; 1% of 320,000 active;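 active = every valid replicate shows activation above 250% relative to neutral control wells; inactive = the rest, any valid replicate at or below 250%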;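 note: OY570 slx delta 5 strain wells were the positive control but not used for scaling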
Statin myotox sup – suppressors of statin myotoxicity in C2C12 myotubes, primary screen, cell-based, single point, plate reader | C2C12 myotubes + simvastatin, ATP luminescence, 48 h; scaled: DMSO 0, geranylgeraniol control 100 | 0.78% of 330,000 active | rescue of ATP level, % at 7.49 µM;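 active = mean ATP rescue above about 67%, or every replicate alone reaching that limit, limit read from the data, passing the limit was not always enough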;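 note: myotubes were challenged with 10 µM simvastatin during compound exposure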
Cneo AK release – Cryptococcus neoformans cell lysis inducers, primary screen, AK release luminescence, single concentration; lysis activity, % at 15 µM; 0.2% of 360,000 active; C. neoformans lysis, adenylate kinase release luminescence, 4 h; normalised: neutral wells 0, clomiphene wells 100; AID 651654, 2012;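 active = mean lysis activity across replicates of at least 80%, whatever share of replicates individually reach that level; inactive = mean lysis activity below 80%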
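Schedule: static 4 h at 37 °C with compound, 1 h detection; system: C. neoformans cells; benchmarks: Clomiphene as positive control; buffer or medium: fresh YPD medium; measure: luminescence rise reflecting yeast cell lysis; measured by: luminescent adenylate kinase detection reagent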
Mot1 SUMO dose – growth restoration of Mot1-301 yeast on galactose, dose response, SUMO pathway inhibitor project, whole organism, S. cerevisiae, ATP luminescence, cherry-picked samples; growth activity, percent, % at 42 µM; 2,300 tested, under 10 active; shares compounds with Mot1-301 SUMO; S. cerevisiae Mot1-301 galactose growth, 24 h; -100 = growth of slx-deleted rescue strain;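 active = Signal drops as the depositor expects, and the fitted half-maximal dose is no more than ten times the top valid tested dose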;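 note: more negative values mean stronger growth rescue toward the control strain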
The depositor's hits bear a star; u = inconclusive; x = no result shown; + = active, no number; [ ] = dose if it differs, or a comment.

SMILES	Mot1-301 SUMO	Statin myotox sup	Cneo AK release	Mot1 SUMO dose
C[C@H](CO)N1C[C@H](C)[C@H](CN(C)S(=O)(=O)c2ccc(F)cc2)Oc2ccc(NC(=O)Cn3cnnn3)cc2CC1=O	x	-17	-1	x
Cc1ccc(S(=O)(=O)NNC(=O)c2cc3cc4ccccc4nc3s2)cc1	553*	17	5	-1
COC(=O)c1ccc(CSc2nnnn2-c2ccccc2)o1	+	4	-9	1
CC(C)CC#Cc1cnc2c(c1)C(=O)N([C@H](C)CO)C[C@@H](C)[C@H](CN(C)C(=O)C1CCOCC1)O2	x	15	3	x
Cc1cc(C)n(C(=O)c2ccc(Cl)c(F)c2F)n1	-5	x	x	x
CCCOc1ccc(NC(=O)C2CC(=O)N3CCCN=C3S2)cc1 (configuration not stated)	48	-4	1	x
COC(=O)/C(=C\c1ccc(O)cc1)c1nc2ccccc2[nH]1	-22	x	x	x
CCC1S/C(=C(\C#N)C(=O)NCc2ccco2)N(c2ccc(F)cc2)C1=O (configuration not stated)	-4	13	2	x
COc1cc2c(cc1OC)CN(C(=O)Cc1c(F)cccc1Cl)CC2	475*	16	-1	1
CCOC(=O)c1oc2c(c1C)/C(=N/O)CCC2	-14	12	0	x
COc1ccc(S(=O)(=O)NCC(=O)N(CC(=O)NCc2ccco2)Cc2ccccc2)cc1	642*	0	1	0
Cc1cccc(Nc2nc(-c3c(C)nc4ccccn34)cs2)c1	8	-160	4	x
CCOC(=O)c1cc(C#N)c(Oc2ccccc2OC)nc1-c1ccccc1	+	12	0	0
COC(=O)c1cccc(NC(=O)c2ccccc2)c1	-5	x	x	x
CC(=O)Nc1ccc(S(=O)(=O)Nc2ccc(S(=O)(=O)Nc3ncccn3)cc2)cc1	+	8	0	0
CC(=Nc1ccccc1)C1=C(O)CC(C)(C)CC1=O	432*	-1	-1	1
CO[C@H]1CN(C)C(=O)c2cc(NS(=O)(=O)c3ccccc3Cl)ccc2OC[C@H](C)NC[C@H]1C	x	10	1	x
CC(C)NC(=O)Nc1ccc2c(c1)C(=O)N(C)[C@@H]1CC[C@H](CC(=O)Nc3ccccc3)O[C@@H]1CO2	x	0	-3	x
COc1ccc(NC(=O)Nc2ccc3c(c2)C(=O)N([C@@H](C)CO)C[C@H](C)[C@@H](CN(C)S(=O)(=O)c2cccs2)O3)cc1	x	x	0	x
CC(=O)c1ccc(S(=O)(=O)Nc2cccc(-c3ccc4nncn4n3)c2)cc1	-5	0	-2	x
O=C(O)C1Cc2ccccc2CN1C(=O)c1ccco1 (configuration not stated)	-24	26	0	x
COc1ccc(CN2C[C@@H](O)COC[C@@H]3O[C@H](CC(=O)NCCN4CCCC4)CC[C@H]32)cc1	x	3	1	x
CCCCn1c(=N)n(CC(=O)c2ccco2)c2ccccc21	-3	-25	3	x
CC(C)c1ccc2c(c1)CC[C@H]1[C@](C)(CN)CCC[C@]21C	x	-129	1	x
O=c1cc(COc2ncnc3c(Cl)cc(Cl)cc23)nc2sccn12	341	x	x	x
SMILES	Mot1-301 SUMO	Statin myotox sup	Cneo AK release	Mot1 SUMO dose
COc1ccc(CN(C)S(=O)(=O)c2nnc(NC(=O)c3ccc(C)cc3)s2)cc1OC	466*	17	-2	0
CNC(=O)c1ccccc1NC(=O)c1c(O)c2c([nH]c1=O)CCCC2	522*	3	-7	0
C[C@@H]1CN([C@@H](C)CO)C(=O)c2cccc(NC(=O)c3ccc(-c4nccs4)cc3)c2O[C@@H]1CN(C)S(=O)(=O)c1ccc(Cl)cc1	x	-25	3	x
N#CCCN1CCn2c1nc1ccccc12	-19	-3	-2	x
CCOC(=O)c1oc2ccccc2c1COC(=O)CNC(=O)c1cccc(C)c1	984*	-16	-1	0
O=C(Nc1ccc2c(c1)oc1ccccc12)C1CC1	+	-27	-3	0
Cc1ccc(S(=O)(=O)CCC(=O)Nc2cccc([N+](=O)[O-])c2)cc1	6	x	x	x
CN1CCN(CCCNC(=O)C2CC(=O)N(C3CCCCC3)C2)CC1 (configuration not stated)	62	2	-4	x
C[C@@H]1CN([C@@H](C)CO)C(=O)c2cc(NS(=O)(=O)c3ccc(F)cc3)ccc2O[C@@H](C)CCCCO[C@H]1CN(C)C(=O)c1ccncc1	x	x	1	x
CCCCCCCN1C(Nc2ccccc2)=NC[C@@H]1CC(C)C	611*	-29	27	-1[21 µM]
COc1cc([C@@H]2CC=C(C(=O)O)[C@H](c3ccc(F)cc3)N2S(=O)(=O)c2ccc(C)cc2)cc(OC)c1OC	-2	2	0	x
CNC(=O)C[C@H]1CC[C@@H]2[C@H](COC[C@H](O)CN2Cc2ccc(Cl)c(Cl)c2)O1	x	-7	-3	x
Cn1cnc(S(=O)(=O)N2CCCCN3[C@H](C2)[C@H](c2ccc(C4=CCCC4)cc2)[C@@H]3CO)c1	x	x	1	x
C[C@H]1CN([C@@H](C)CO)C(=O)c2ccccc2-c2ccccc2CO[C@H]1CN(C)Cc1cccc(F)c1	x	x	-3	x
COCC(=O)N(C)C[C@H]1Oc2ncc(-c3ccccc3C)cc2C(=O)N([C@H](C)CO)C[C@@H]1C	x	25	-9	x
O=S(=O)(Cc1cc(-c2ccccc2)no1)c1ccccc1	643*	x	x	0
COc1ccc(NC(=O)N(C)C[C@@H]2OCCCC[C@@H](C)Oc3ccc(NS(=O)(=O)c4c(C)noc4C)cc3C(=O)N([C@H](C)CO)C[C@H]2C)cc1	x	u	1	x
COc1ccc(NC(=O)N(C)C[C@@H]2Oc3ccc(NC(=O)Cn4cnnn4)cc3C(=O)N([C@@H](C)CO)C[C@@H]2C)cc1	x	10	0	x
O=C(Nc1ccc(Cl)c(Cl)c1)N[C@@H]1CC[C@@H](CCn2cc(C3CC3)nn2)O[C@@H]1CO	x	4	-4	x
NS(=O)(=O)c1cccc(NC(=O)c2cccnc2Oc2ccccc2)c1	936*	x	x	0
C[C@@H]1CCCCO[C@@H](CN(C)C(=O)CCC(F)(F)F)[C@@H](C)CN([C@H](C)CO)C(=O)c2cc(NC(=O)c3ccncc3)ccc2O1	x	x	-12	x
CCC(=O)Nc1ccc2c(c1)OC[C@@H](C)N(C(=O)c1cccnc1)C[C@H](C)[C@H](OC)CN(C)C2=O	x	-15	-1	x
CCC(C)NCCCCOc1cc(C)cc(C(C)C)c1 (configuration not stated)	401*	x	x	0
CC(C)OC(=O)N(C)C[C@@H]1OCc2cn(nn2)CCCC(=O)N([C@H](C)CO)C[C@@H]1C	x	-1	-7	x
CC(=O)N1c2ccc([N+](=O)[O-])cc2NC(=O)CC1C (configuration not stated)	600*	x	-4	-1
